Shown are actives, neighbours in structure and some others; about 3.3% of the full set was active somewhere.
m5-HT2A agonist: activates the mouse 5-HT2A serotonin receptor; 0.66% of 360,000 active; P35363; CHO-K1 mHTR2A beta-arrestin complementation, luminescence; percent of 30 µM serotonin response; AID 624169; activation, % at 7.6 µM;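 active means activation above a run cutoff, the mean activation of all tested compounds plus 3 SD, cut at about 14% in these data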;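 further: 0% = plate median of compound wells and 100% = 30 µM serotonin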
NRP1-CendR mod: modulators of CendR peptide binding to human neuropilin-1 | O14786 | FAM-RPARPAR peptide binding to NRP-1, fluorescence polarization | inhibition, % at 25 µM | 0.85% of 360,000 active | AID 602438;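 active means inhibition or corrected inhibition above about 18%, plus a signal ratio from 0.5 to 1.5, limit read from the data, passing the limit was not always enough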
Target sequence (O14786 whole entry, looked up): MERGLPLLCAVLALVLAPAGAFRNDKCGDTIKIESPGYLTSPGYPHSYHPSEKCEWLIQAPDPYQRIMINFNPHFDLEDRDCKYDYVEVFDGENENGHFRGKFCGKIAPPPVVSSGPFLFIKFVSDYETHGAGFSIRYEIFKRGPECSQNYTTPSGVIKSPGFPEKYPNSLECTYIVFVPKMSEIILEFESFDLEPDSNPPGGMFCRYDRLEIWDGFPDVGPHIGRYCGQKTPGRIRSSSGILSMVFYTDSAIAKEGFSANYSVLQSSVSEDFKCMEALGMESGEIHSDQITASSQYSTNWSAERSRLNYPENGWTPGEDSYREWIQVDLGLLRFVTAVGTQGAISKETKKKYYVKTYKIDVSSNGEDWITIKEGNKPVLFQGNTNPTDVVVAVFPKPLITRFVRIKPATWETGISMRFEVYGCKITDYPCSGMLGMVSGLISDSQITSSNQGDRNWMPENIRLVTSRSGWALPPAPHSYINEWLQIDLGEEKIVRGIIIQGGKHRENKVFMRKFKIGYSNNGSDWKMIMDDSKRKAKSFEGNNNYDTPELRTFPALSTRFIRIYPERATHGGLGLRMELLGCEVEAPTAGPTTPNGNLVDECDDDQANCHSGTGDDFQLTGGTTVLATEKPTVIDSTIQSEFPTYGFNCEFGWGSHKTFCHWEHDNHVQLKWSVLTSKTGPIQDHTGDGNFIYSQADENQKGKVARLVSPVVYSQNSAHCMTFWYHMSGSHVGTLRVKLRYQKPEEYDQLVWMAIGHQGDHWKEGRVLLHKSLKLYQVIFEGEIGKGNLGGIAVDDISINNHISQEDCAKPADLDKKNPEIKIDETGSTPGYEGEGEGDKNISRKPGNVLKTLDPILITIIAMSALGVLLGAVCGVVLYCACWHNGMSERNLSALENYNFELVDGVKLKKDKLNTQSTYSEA
PfM18AAP inh: blocks P. falciparum M18 aspartyl aminopeptidase; 1.2% of 290,000 active; inhibition, % at 7.35 µM; recombinant PfM18AAP, H-Glu-NHMec fluorogenic cleavage;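 active means inhibition above the campaign mean inhibition over all tested compounds plus 3 SD, cut at about 28% in these data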;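 further: 0% = plate median of test compound wells and 100% = 2 mM ZnCl2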
Arr AP2 block: human beta-arrestin and AP2 interaction inhibition | FITC-arrestin peptide / GST-AP2 beads, flow cytometry; AP2 beta2 appendage carries R879A mutation | inhibition, % at 10 µM | 0.31% of 340,000 active | AID 504490;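 active means inhibition above a set limit, near 3 SD of compounds lacking own fluorescence, cut at about 54% in these data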;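 further: plate controls were DMSO wells for no effect and 5 µM unlabelled arrestin peptide for full effect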
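Material – GST-tagged AP2 beta2-adaptin appendage (R879A) on 4 µm glutathione beads · Probe or stimulus – fluorescein-tagged arrestin peptide at 50 nM final · Timing – 12 min plus 1 h, RT · Detection – bead flow cytometry, FITC channel · Read-out basis – inhibition as reduced fluorescein signal on beads, percent · Medium – PBS plus Tween 20 (0.05%) and BSA (0.1%)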
sPLA2-III inh: Inhibits HGIII-sPLA2 liposome hydrolysis, primary screen. 0.56% of 370,000 active. QFRET BODIPY PC-A2 liposome hydrolysis, fluorescence. Q9NZ20. inhibition, % at 12.2 µM;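 active means inhibition above mean plus 3 SD of compounds lying within the high and low control bounds, cut at about 19% in these data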;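 further: 0% = median of test compound wells and 100% = no enzyme DMSO wells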
Lipid droplet: modulators of hepatic lipid droplet formation; AML12 mouse hepatocytes, oleate lipid droplets, BODIPY imaging; 0.4% of 240,000 active; inhibition, % at 6.5 µM; AID 1656;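 active means lipid droplet intensity inhibited by at least 50%, with more than 500 cells counted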
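Material: mouse AML12 hepatocyte cell line, fixed after treatment; Timing: compound with oleate, overnight; Technique: high-content imaging of BODIPY-stained droplets and DAPI nuclei; Probe or stimulus: oleate, 100 µM final; Dosing: compound at 6.5 µM only.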
* = called active by the depositor; · = no result given.

SMILES	m5-HT2A agonist	NRP1-CendR mod	PfM18AAP inh	Arr AP2 block	sPLA2-III inh	Lipid droplet
CCc1ccc(Nc2ccc3nonc3c2[N+](=O)[O-])cc1	4	2	·	27	4	·
O=S(=O)(c1cccc2cnccc12)N1CCNCC1	2	-5	·	26	-3	·
Cc1noc(C)c1S(=O)(=O)N(C)C[C@H]1OCCCC[C@@H](C)Oc2ccc(NS(=O)(=O)c3cn(C)cn3)cc2C(=O)N([C@H](C)CO)C[C@@H]1C	1	26*	·	·	-3	·
COC(=O)C1=C(C)N(Cc2ccccc2C(F)(F)F)C(=NCc2ccccc2C(F)(F)F)NC1c1ccc(Cl)cc1 (stereo not drawn)	·	·	·	·	-4	·
COc1c(O)cccc1[C@H](O)C1CCN(CCc2ccc(F)cc2)CC1	-1	43*	·	2	-12	·
CCC1=C(OC(=O)N(CC)CC)N2C(=O)OC(=NCC3CC3)[C@]2(C)[C@H]2C1=CC[C@H]1C(=O)N(C)C(=O)[C@H]12	5	4	·	-1	8	7
O=c1[nH]c2cc3c(cc2cc1CN(Cc1cccnc1)Cc1nnnn1Cc1ccco1)OCCO3	4	-94	28*	8	-8	-13
CC1(C(=O)N2Cc3ccccc3C2)CCN1C(=O)C1(c2ccccc2)CC1 (stereo not drawn)	-4	6	·	·	1	·
COc1ccc(-c2cc(C(F)F)n3ncc(C(=O)n4ccnc4C)c3n2)cc1	3	-16	-4	2	25*	19
CC1(C)CC(=O)C=C(NNC(=O)c2ccccc2)C1	-4	6	41*	0	-23	-1
O=C(O)CC(C(=O)O)N1C(=O)/C(=C/C=C/c2ccco2)SC1=S (stereo not drawn)	6	-131	31*	13	-6	1
O=C(Nc1nc(=O)c2ccccc2s1)c1ccc(Cl)cc1	1	2	30*	21	-2	-7
O=C(/C=C/NCc1cccnc1)c1ccc(-c2ccccc2)cc1	-4	8	4	-6	-4	-10
O=C(NCCCN1CCCCCC1)C1CC(=O)N(CCc2ccccc2)C1 (stereo not drawn)	-1	23*	-1	-3	7	·
CC(=O)NNC(=S)NC(=O)c1ccccc1	8	6	48*	6	5	-5
CC1OC2CC(=O)OC2C2=C1C(=O)c1c(O)cccc1C2=O (stereo not drawn)	-16	38*	·	·	7	·
O=C(c1cn[nH]c1)N1CCc2c([nH]c3ccccc23)C1c1c(F)cccc1Cl (stereo not drawn)	7	40*	24	0	-25	-41
CCOC(=O)CSc1nc2cc(C(=O)NCC3CCCO3)ccc2c(=O)n1Cc1ccco1 (stereo not drawn)	-3	-2	3	0	3	·
Oc1cc(CNCc2ccccc2)c(O)cc1CNCc1ccccc1	13	28*	·	12	8	·
O=C(O)c1ccc(/C=N/n2cc(-c3ccccc3)[nH]c2=S)cc1	0	-6	48*	6	6	0
COc1ccc(Cn2cc(CN3CC(N4CC=CC4)CS3(=O)=O)nn2)cc1 (stereo not drawn)	4	15	·	·	3	·
CCOC(=O)/C(=C/C=C1\Sc2cc(C)c(C)cc2N1CC)C(C)=O	3	128	22	36	-20	-6
O=c1c(O)c(-c2ccc(O)cc2O)oc2cc(O)cc(O)c12	·	·	30*	·	·	-8
CC1(C)CC(=O)N(CC(=O)N2CCN(c3cccc(C(F)(F)F)c3)CC2)c2ccccc2S1(=O)=O	·	·	·	·	6	·
COC(=O)C1CCc2c(ccc3c2CCCC3)C1=O (stereo not drawn)	-2	2	·	35	-26	·
SMILES	m5-HT2A agonist	NRP1-CendR mod	PfM18AAP inh	Arr AP2 block	sPLA2-III inh	Lipid droplet
Cc1cccc(C)c1NC(=O)C(c1ccncc1)n1c(=O)c(-c2ccccc2)nc2ccccc21 (stereo not drawn)	-4	-2	·	·	-6	·
N#Cc1ccc(OCCCN2CCC(C(O)(c3ccccc3)c3ccccc3)CC2)cc1	·	·	·	·	-19	·
CC(C)C[C@@H](CN1CCC[C@H]1CN1C(=O)C(=O)NC[C@@H]1Cc1ccc(O)cc1)N1C[C@H](Cc2ccccc2)N(CC2CCCCC2)C(=O)C1=O	-2	-9	·	·	-13	·
COC(=O)N/N=C/c1cc(N=Nc2ccccc2Cl)ccc1O	-6	-5	1	10	-2	25
COc1cc(/C=C2\C(=N)N3N=CSC3=NC2=O)ccc1OS(=O)(=O)c1ccccc1[N+](=O)[O-]	7	-22	29*	52	-18	5
Cc1ccc(S(=O)(=O)N2CCCCC2)cc1NC(=O)c1cccs1	-10	-1	·	-12	-4	·
CCNC(=O)C1(C)CCCN(Cc2ccc3ccccc3c2Br)C1 (stereo not drawn)	-6	4	·	·	-1	·
CC(=O)Nc1cc(F)c2c(c1F)Cc1cc(F)ccc1-2	-6	24*	·	-2	12	·
CC(C)(C)NC(=O)NC(=O)CN1CCCCC1	4	1	0	15	11	17
O=C(CCCC(=O)NCC1CCCO1)NCC1CCCO1 (stereo not drawn)	-1	26*	-1	20	3	·
CCCCn1c(N)c(N(CCOC)C(=O)COC(=O)/C=C/c2ccc(Br)cc2)c(=O)[nH]c1=O	-8	23*	-5	4	2	-2
Cn1c(N)c(C(=O)COC(=O)c2ccc([N+](=O)[O-])o2)c(=O)n(C)c1=O	5	-17	7	-25	18	-5
CCCCOCCCNC(=O)C[C@H]1C[C@@]2(C(=O)OCC)CCCC3=C2N(CCC3)C1=O	·	·	·	·	2	·
Cc1cc(NS(=O)(=O)c2ccc3c(c2)CCC(=O)N3)ccc1Cl	·	·	·	·	-20	·
CCOC(=O)c1ccc(NC(=O)[C@@H]2CCC(=O)N2C2OC(=O)c3c2ccc(OC)c3OC)cc1 (stereo partly drawn)	0	5	·	·	-1	·
COc1ccc(CCN2CC(C(=O)NCCc3ccc(C(F)(F)F)cc3)CCC2=O)cc1 (stereo not drawn)	5	-6	0	-3	-7	0
CC[n+]1c(/C=C(\C)OC)sc2ccccc21	5	2	23	12	8	-1
O=C(Nc1cc(S(=O)(=O)N2CCCCC2)ccc1Cl)c1ccncc1	3	4	·	34	10	·
CCCCOC(=O)n1c(=O)oc2ccccc21	0	-5	1	-7	4	19
O=C(COc1ccccc1)Nc1ccc(-c2ccc(N3CCOCC3)nn2)cc1	3	22*	·	-8	-10	·
C=C1C[C@@]23CCC4[C@@](C)(CCC[C@@]4(C)C(=O)O)C2CC[C@]1(O)C3 (stereo partly drawn)	3	32*	·	2	1	·
O=C(N/N=C1\C(=O)c2cccc3cccc1c23)c1ccc(O)cc1	1	-32	-5	-5	-3	1
COc1ccc(C2CC(=O)C(c3ccccc3OC)=CN2Cc2ccccc2)cc1 (stereo not drawn)	·	·	·	·	-11	·
COc1cccc(C2C3(C#N)C(N)=NC(OC)(OC)C23C#N)c1 (stereo not drawn)	4	8	-1	1	6	·

Screens (PubChem BioAssay)
